Results from paper PMC4230322 (Biochemistry, 2014).
Where “and” joins values, the source holds several entries; their conditions need not be identical. Equal values may be shown once. One block for each compound: values may come before it.

Legend:
SULT1A1 [1] = target: T1, SULT1A1 (Homo sapiens, UniProt P50225); assay: Equilibrium binding of TAM and 1-HP to SULT1A1 forms E, E·PAP, E·
In short: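 Acceptor titrated into SULT1A1 (0.05–10 μM dimer) with PAP 0–500 μM, MgCl2 5.0 mM, NaPO4 (25 or 50 mM), pH 7.2, 25 ± 2 °C. Intrinsic fluorescence read at λex 290 nm, λem 345 nm. Free enzyme had no PAP; 0.50 mM PAP saturates both sites; singly bound form used 9.0 μM dimer with 9.0 μM PAP. Biphasic phases fitted separately. Triplicates averaged; least-squares single-site fit.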

SULT1A1 [2] = target: T1, SULT1A1; assay: Initial rate of 1-HP sulfonation by SULT1A1; assay type: biochemical
In short: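 Recombinant SULT1A1 at 1.0 nM dimer with MgCl2 5.0 mM and NaPO4 50 mM, pH 7.2, 25 ± 2 °C. Reactions started with PAPS: 2.0 μM saturates both sites, 0.30 μM only the first. Acceptor 8.0–200 nM. Product fluorescence read at λex 320 nm, λem 380 nm. […]. Duplicates; weighted least-squares fit in double-reciprocal form.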

SULT1A1 [3] = target: T1, SULT1A1; assay: Equilibrium binding of PAPS to SULT1A1; settings: for Kd: pH 7.2, 25 °C
In short: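 Human SULT1A1, codon-optimised, expressed in E. coli BL21(DE3) with a His/GST/MBP tag, then tag-cleaved. PAPS titrated into enzyme with MgCl2 5.0 mM and NaPO4 50 mM, pH 7.2, 25 ± 2 °C. Intrinsic fluorescence read at λex 290–295 nm, λem 345 nm. Dimer 0.05 μM for high-affinity Kd; 3.0 μM for first-site stoichiometry and low-affinity phase; 475 μM for full-site, at λex 297 nm. Triplicates averaged; single-site-per-dimer fit.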

SULT1A1 [4] = target: T1, SULT1A1; settings: PAP bound to SULT1A1, in favor of pore closure; cited from earlier work
SULT1A1 [5] = target: T1, SULT1A1; assay: Pre-steady-state PAPS binding; settings: for Kd: read-out: koff/kon
In short: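 Stopped-flow, excitation 290 nm, emission above 330 nm. Enzyme solution (MgCl2 5.0 mM, NaPO4, pH 7.2, 25 ± 2 °C) mixed 1:1 with PAPS solution. High-affinity site: 30 nM dimer. Low-affinity site: 2.0 μM dimer pre-equilibrated with PAPS, then mixed with higher PAPS. Pseudo-first-order; three curves per concentration (each 8–10 shots) at four PAPS levels. Single-exponential kobs; kon from slope, koff from intercept.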

SULT1A1 [6] = target: T1, SULT1A1; assay: Initial rate kinetics of TAM sulfation; assay type: biochemical
[7] = acceptor binding to E (no nucleotide), pH 7.2, 25 °C
[8] = acceptor binding to E·(PAP)2 (TAM: PAP 0.50 mM; 1-HP: PAP 2.0 µM)
[9] = 1-HP as substrate, E·PAP form, [PAPS] 0.30 μM
[10] = high-affinity PAPS binding site, pH 7.2, 25 °C
[11] = low-affinity PAPS binding site, dimer pre-equilibrated with PAPS

T1 sequence (P50225 whole entry): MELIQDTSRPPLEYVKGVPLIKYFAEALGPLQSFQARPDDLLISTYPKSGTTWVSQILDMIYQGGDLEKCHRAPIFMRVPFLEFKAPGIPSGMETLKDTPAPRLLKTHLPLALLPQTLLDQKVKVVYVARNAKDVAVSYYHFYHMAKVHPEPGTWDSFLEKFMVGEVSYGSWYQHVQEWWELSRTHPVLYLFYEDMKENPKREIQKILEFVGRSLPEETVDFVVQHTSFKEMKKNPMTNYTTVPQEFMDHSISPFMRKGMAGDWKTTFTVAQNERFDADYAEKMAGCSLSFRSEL

Compound: Oc1ccc2ccc3cccc4ccc1c2c34 [1-HP, 1-hydroxypyrene]
Kd (SULT1A1 [1]; [7]): 8000 nM
Kd (SULT1A1 [1]; [8]): 25 nM
kcat (SULT1A1 [2]; 1-HP as substrate, E·(PAP)2 form, [PAPS] 2.0 μM): 1000 (60) s^–1
Km (SULT1A1 [2]; [9]): 0.041 µM
kcat (SULT1A1 [2]; [9]): 130 (20) s^–1
effect of PAPS occupancy on Km (SULT1A1 [2]; 1-HP sulfonation): not affected by PAPS occupancy
increase in kcat, doubly vs singly occupied enzyme (SULT1A1 [2]; 1-HP sulfonation): ~8 fold
increase in turnover of each subunit, doubly vs singly occupied enzyme (SULT1A1 [2]; 1-HP sulfonation): 4 times

binding to SULT1A1 (SULT1A1 [3]; used in control titrations for inner-filter correction): does not bind SULT1A1
Compound: Nc1ncnc2c1ncn2[C@@H]1O[C@H](COP(=O)(O)O)[C@@H](O)[C@H]1O [AMP, Adenosine monophosphate]

Compound: Nc1ncnc2c1ncn2[C@@H]1O[C@H](COP(=O)(O)O)[C@@H](OP(=O)(O)O)[C@H]1O [PAP, 3′,5′-diphosphoadenosine]
isomerization equilibrium constant, Kiso (SULT1A1 [4]): 26

Kd (SULT1A1 [3]; high-affinity PAPS binding site, SULT1A1 0.05 μM dimer): 370 nM
difference in affinities (Kd) of the two PAPS binding sites (SULT1A1 [3]; low- vs high-affinity site): 81 fold
Kd (SULT1A1 [3]; low-affinity PAPS binding site, SULT1A1 3.0 μM dimer): 30000 nM
kon for the first site, aggregate value halved (SULT1A1 [5]; corrected for two subunits able to bind the first ligand): 1.0 μM^–1 s^–1
koff (SULT1A1 [5]; [10]): 0.70 (0.05) s^–1
kon (SULT1A1 [5]; [10]): 2.0 (0.1) μM^–1 s^–1
koff (SULT1A1 [5]; [11]): 29 (1) s^–1
kon (SULT1A1 [5]; [11]): 0.96 (0.01) μM^–1 s^–1
Kd (SULT1A1 [5]; high-affinity PAPS binding site): 370 nM
Kd (SULT1A1 [5]; low-affinity PAPS binding site): 30000 nM
Compound: Nc1ncnc2c1ncn2[C@@H]1O[C@H](COP(=O)(O)OS(=O)(=O)O)[C@@H](OP(=O)(O)O)[C@H]1O [PAPS, 3′-phosphoadenosine 5′-phosphosulfate]
PAPS binding stoichiometry at the high-affinity site (SULT1A1 [3]; SULT1A1 3.0 μM dimer (16Kd)): 1.1 ± 0.2 PAPS molecules per dimer and 1.1 ± 0.1 PAPS molecules per dimer

Kd (SULT1A1 [1]; [7]): 670 nM
Kd (SULT1A1 [1]; [8]): 680 nM and 650 nM
stoichiometry of binding to E and E·(PAP)2 (SULT1A1 [1]; SULT1A1 10 μM dimer, PAP 0 or 0.50 mM): 2.0 ± 0.1 TAM bound per SULT1A1 dimer
ratio of Km for the singly and doubly occupied enzyme (SULT1A1 [6]): 23
Compound: CC/C(=C(\c1ccc(O)cc1)c1ccc(OCCN(C)C)cc1)c1ccccc1 [TAM, 4-hydroxytamoxifen]
